# ChEMBL document CHEMBL4732148 (Eur J Med Chem, 2021)
# Calls of active or inactive are those of the source. No cut-off for these calls is given here.
# Key:
# [1] = Cytotoxicity against human Huh-7 cells assessed as reduction in cell viability measured after 48 hrs by celltiter-glo assay; type: cell-based; conditions: read-out: TC50
# [2] = system: Hepatitis C virus; experiment: Antiviral activity against HCV infected in human Huh-7 cells assessed as reduction in viral replication measured after 48 hrs by luciferase reporter gene assay; type: functional, organism-based, Hepacivirus hominis; conditions: Huh-7, 48 h
# Method in brief: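 Replicon-bearing Huh7 cells seeded at 10,000/well and allowed to attach for 24 h at 37 °C. Triplicate biological wells then treated 48 h with compound in DMEM, 10% FBS, 0.5% DMSO final. Bright-Glo luminescence expressed relative to untreated cells. IC50 from a four-parameter logistic fit.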
# [3] = Ratio of gemcitabine TC50 to test compound TC50 for cytotoxicity against human BXPC-3 cells assessed as reduction in cell viability; type: cell-based
# [4] = Ratio of gemcitabine TC50 to test compound TC50 for cytotoxicity against human MCF7 cells assessed as reduction in cell viability; type: cell-based
# [5] = Cytotoxicity against human BXPC-3 cells assessed as reduction in cell viability measured after 96 hrs by celltiter-glo assay; type: cell-based; conditions: read-out: TC50
# [6] = system: HepG2; experiment: Cytotoxicity against human HepG2 cells assessed as reduction in cell viability measured after 96 hrs by celltiter-glo assay; type: functional; conditions: read-out: TC50 (the source's name)
# [7] = Stability in pH 4 aqueous buffer assessed as parent compound remaining at 200 uM measured after 4 hrs by UV spectrophotometry; type: physicochemical; conditions: read-out: Stabilty
# Method in brief: (§1)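 Compound diluted to […] in aqueous buffers at pH 1.0, 2.0, 4.0, 6.0 or 8.0 and held 4 h at 40 °C. Intact prodrug separated by reverse-phase HPLC. 260 nm peak area after incubation compared with untreated prodrug, giving % remaining.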
# [8] = system: Hepatitis C virus; experiment: Ratio of IC50 for antiviral activity against HCV infected in human Huh-7 cells assessed as reduction in viral replication preincubated for 2 hrs followed by replacement with fresh culture medium and measured after 46 hrs by luciferase reporter gene assay to IC50 for antiviral activity against HCV infected in human Huh-7 cells assessed as reduction in viral replication measured after 48 hrs by …; type: functional, Hepacivirus hominis
# [9] = Cytotoxicity against human MCF7 cells assessed as reduction in cell viability measured after 96 hrs by celltiter-glo assay; type: cell-based; conditions: read-out: TC50
# [10] = Cytotoxicity against human Huh-7 cells assessed as reduction in cell viability measured after 48 hrs in presence of ENT1 inhibitor NBTI […]; type: cell-based; conditions: with NBTI (ENT1 inhibitor; concentration not stated), read-out: TC50
# [11] = Stability in pH 6 aqueous buffer assessed as parent compound remaining at 200 uM measured after 4 hrs by UV spectrophotometry; type: physicochemical; conditions: read-out: Stabilty; method in brief: as §1
# [12] = Cytotoxicity against HEK293 cells assessed as reduction in cell viability measured after 96 hrs by celltiter-glo assay; type: cell-based; conditions: human, read-out: TC50
# [13] = system: Hepatitis C virus; experiment: Antiviral activity against HCV infected in human Huh-7 cells assessed as reduction in viral replication preincubated for 2 hrs followed by replacement with fresh culture medium and measured after 46 hrs by luciferase reporter gene assay; type: functional, organism-based, Hepacivirus hominis
# Method in brief: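 HCV luciferase-replicon Huh7 cells were seeded at 10,000 cells/well and allowed 24 h to attach. Three biological replicates were exposed to graded compound in DMEM/10% FBS/0.5% DMSO for 2 h only, then the medium was replaced with fresh growth medium for 46 h at 37 °C.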
# [14] = Stability in pH 2 aqueous buffer assessed as parent compound remaining at 200 uM measured after 4 hrs by UV spectrophotometry; type: physicochemical; conditions: read-out: Stabilty; method in brief: as §1
# [15] = Stability in pH 1 aqueous buffer assessed as parent compound remaining at 200 uM measured after 4 hrs by UV spectrophotometry; type: physicochemical; conditions: read-out: Stabilty; method in brief: as §1
# [16] = Stability in pH 8 aqueous buffer assessed as parent compound remaining at 200 uM measured after 4 hrs by UV spectrophotometry; type: physicochemical; conditions: read-out: Stabilty; method in brief: as §1
# [17] = Toxicity in human Huh-7 cells assessed as reduction in cell viability measured after 96 hrs by celltiter-glo assay; type: cell-based; conditions: read-out: TC50
# [18] = system: Hepatitis C virus; experiment: Antiviral activity against HCV infected in human Huh-7 cells assessed as reduction in viral replication at 25 to 1000 nM measured after 48 hrs in presence of deoxycytidine by luciferase reporter gene assay; type: functional, organism-based; conditions: Hepacivirus hominis, dose 25-1000 nM
# Method in brief: (§2)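 Huh7 cells carrying an HCV luciferase replicon, grown in DMEM with 10% FBS and G418. Cells treated 48 h continuously with compound at 25–1,000 nM, either alone or together with 50 µM cytidine or 2′-deoxycytidine. Luciferase activity read in lysates. Three biological replicates, SD.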
# [19] = system: Hepatitis C virus; experiment: Antiviral activity against HCV infected in human Huh-7 cells assessed as reduction in viral replication at 25 to 1000 nM measured after 48 hrs in presence of cytidine by luciferase reporter gene assay; type: functional, organism-based; conditions: Hepacivirus hominis, dose 25-1000 nM; method in brief: as §2
# [20] = system: Hepatitis C virus; experiment: Antiviral activity against HCV infected in human Huh-7 cells assessed as reduction in viral replication at 500 nM measured after 24 to 30 hrs by luciferase reporter gene assay; type: functional, Hepacivirus hominis; set-up: scale not given: the % may be the effect or the level left; conditions: time 24-30 hrs
# Method in brief: (§3)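 Huh7 luciferase replicon cells treated with 500 nM compound or mock for up to 48 h. Cells were lysed at various times and the lysates snap-frozen in liquid nitrogen. All lysates were then assayed for luciferase together.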
# [21] = system: Hepatitis C virus; experiment: Antiviral activity against HCV infected in human Huh-7 cells assessed as reduction in viral replication at 500 nM measured after 48 hrs by luciferase reporter gene assay; type: functional, organism-based; conditions: Hepacivirus hominis; method in brief: as §3
smiles,measurement,setting,value
O=C(Nc1ccn([C@@H]2O[C@H](CO)[C@@H](O)C2(F)F)c(=O)n1)c1ccc2c(c1)CCO2,CC50 at 48 h,[1],954 µM
same,IC50,[2],145 nM
O=C(Nc1ccn([C@@H]2O[C@H](CO)[C@@H](O)C2(F)F)c(=O)n1)c1ccc2c(c1)OCO2,selectivity ratio,[3],≤ 620
same,selectivity ratio,[4],≤ 24
same,CC50 at 48 h,[1],470 µM
same,CC50 at 96 h,[5],0.72 µM
same,CC50,[6],2.8 µM
same,"remaining at 4 h, 200 µM",[7],100%
same,Ratio IC50,[8],51
same,CC50 at 96 h,[9],1.2 µM
same,CC50 at 48 h,[10],440 µM
same,"remaining at 4 h, 200 µM",[11],100%
same,CC50 at 96 h,[12],4.1 µM
same,IC50,[13],3.1 µM
same,"remaining at 4 h, 200 µM",[14],100%
same,"remaining at 4 h, 200 µM",[15],64%
same,"remaining at 4 h, 200 µM",[16],92%
same,CC50 at 96 h,[17],7 µM
same,IC50,[2],59.8 nM
COc1ccc2cc(C(=O)Nc3ccn([C@@H]4O[C@H](CO)[C@@H](O)C4(F)F)c(=O)n3)ccc2c1,CC50 at 48 h,[1],168 µM
same,IC50,[2],93.5 nM
O=C(Nc1ccn([C@@H]2O[C@H](CO)[C@@H](O)C2(F)F)c(=O)n1)c1ccc2c(c1)OCCCO2,CC50 at 48 h,[1],881 µM
same,IC50,[2],91.5 nM
O=C(Nc1ccn([C@@H]2O[C@H](CO)[C@@H](O)C2(F)F)c(=O)n1)c1ccc2c(c1)CCCC2,CC50 at 48 h,[1],132 µM
same,IC50,[2],86 nM
O=C(Nc1ccn([C@@H]2O[C@H](CO)[C@@H](O)C2(F)F)c(=O)n1)c1ccc2cc(Br)ccc2c1,CC50 at 48 h,[1],74 µM
same,IC50,[2],185 nM
O=C(Nc1ccn([C@@H]2O[C@H](CO)[C@@H](O)C2(F)F)c(=O)n1)c1ccc2c(c1)OC(F)(F)O2,CC50 at 48 h,[1],188 µM
same,IC50,[2],46.4 nM
COc1cc(OC)cc(C(=O)Nc2ccn([C@@H]3O[C@H](CO)[C@@H](O)C3(F)F)c(=O)n2)c1,Activity,[18],inactive
same,Activity,[19],inactive
same,selectivity ratio,[4],≤ 24
same,CC50 at 48 h,[1],962 µM
same,CC50,[6],3 µM
same,CC50 at 96 h,[9],1.6 µM
same,CC50 at 96 h,[12],4 µM
same,CC50 at 96 h,[17],18.5 µM
same,IC50,[2],73.4 nM
O=C(Nc1ccn([C@@H]2O[C@H](CO)[C@@H](O)C2(F)F)c(=O)n1)c1cc(Cl)cc(Cl)c1,Activity,[20],50%
same,Activity,[18],inactive
same,Activity,[19],inactive
same,selectivity ratio,[4],≤ 24
same,CC50 at 48 h,[1],110 µM
same,CC50,[6],0.6 µM
same,"remaining at 4 h, 200 µM",[7],98.4%
same,CC50 at 96 h,[9],0.33 µM
same,"remaining at 4 h, 200 µM",[11],99.6%
same,Activity,[21],Active
same,CC50 at 96 h,[12],1.2 µM
same,"remaining at 4 h, 200 µM",[14],82%
same,"remaining at 4 h, 200 µM",[15],35%
same,"remaining at 4 h, 200 µM",[16],35.4%
same,CC50 at 96 h,[17],4.2 µM
same,IC50,[2],25.5 nM
Cc1cc2c(cc1C(=O)Nc1ccn([C@@H]3O[C@H](CO)[C@@H](O)C3(F)F)c(=O)n1)OCCO2,CC50 at 48 h,[1],626 µM
same,IC50,[2],1690 nM
COc1cccc(OC)c1C(=O)Nc1ccn([C@@H]2O[C@H](CO)[C@@H](O)C2(F)F)c(=O)n1,CC50 at 48 h,[1],4580 µM
same,IC50,[2],451 nM
COC(=O)N[C@H](C(=O)N1CCC[C@H]1c1ncc(-c2ccc(-c3ccc(-c4cnc([C@@H]5CCCN5C(=O)[C@@H](NC(=O)OC)C(C)C)[nH]4)cc3)cc2)[nH]1)C(C)C,IC50,[2],0.031 nM
O=C(Nc1ccn([C@@H]2O[C@H](CO)[C@@H](O)C2(F)F)c(=O)n1)c1ccc2c(c1)C(=O)c1ccccc1C2=O,CC50 at 48 h,[1],249 µM
same,IC50,[2],12.8 nM
Cc1ccc(C(=O)Nc2ccn([C@@H]3O[C@H](CO)[C@@H](O)C3(F)F)c(=O)n2)cc1,CC50 at 48 h,[1],329 µM
same,CC50 at 48 h,[10],240 µM
same,IC50,[2],43.1 nM
O=C(Nc1ccn([C@@H]2O[C@H](CO)[C@@H](O)C2(F)F)c(=O)n1)c1ccc(Cl)cc1,CC50 at 48 h,[1],138 µM
same,IC50,[2],37.6 nM
O=C(Nc1ccn([C@@H]2O[C@H](CO)[C@@H](O)C2(F)F)c(=O)n1)c1ccc2ccccc2c1,CC50 at 48 h,[1],125 µM
same,IC50,[2],126 nM
O=C(Nc1ccn([C@@H]2O[C@H](CO)[C@@H](O)C2(F)F)c(=O)n1)C1Cc2ccccc2C1,CC50 at 48 h,[1],> 500 µM
same,IC50,[2],10 nM
O=C(Nc1ccn([C@@H]2O[C@H](CO)[C@@H](O)C2(F)F)c(=O)n1)c1c(Br)ccc2c1OCO2,CC50 at 48 h,[1],2210 µM
same,IC50,[2],340 nM
COc1ccc(C(=O)Nc2ccn([C@@H]3O[C@H](CO)[C@@H](O)C3(F)F)c(=O)n2)cc1,CC50 at 48 h,[1],572 µM
same,IC50,[2],60 nM
CC1(C)Cc2ccc(C(=O)Nc3ccn([C@@H]4O[C@H](CO)[C@@H](O)C4(F)F)c(=O)n3)cc2O1,CC50 at 48 h,[1],1160 µM
same,IC50,[2],177 nM
O=C(Nc1ccn([C@@H]2O[C@H](CO)[C@@H](O)C2(F)F)c(=O)n1)c1ccc(Cl)c(Cl)c1,CC50 at 48 h,[1],> 100 µM
same,IC50,[2],17.4 nM
O=C(Nc1ccn([C@@H]2O[C@H](CO)[C@@H](O)C2(F)F)c(=O)n1)c1cc2c(cc1[N+](=O)[O-])OCO2,CC50 at 48 h,[1],> 500 µM
same,IC50,[2],46.7 nM
O=C(Nc1ccn([C@@H]2O[C@H](CO)[C@@H](O)C2(F)F)c(=O)n1)c1ccc2c(c1)CCC2,CC50 at 48 h,[1],378 µM
same,IC50,[2],58.6 nM
CCc1ccc(C(=O)Nc2ccn([C@@H]3O[C@H](CO)[C@@H](O)C3(F)F)c(=O)n2)cc1,CC50 at 48 h,[1],490 µM
same,CC50 at 48 h,[10],360 µM
same,IC50,[2],58.4 nM
O=C(Nc1ccn([C@@H]2O[C@H](CO)[C@@H](O)C2(F)F)c(=O)n1)c1ccc2c(c1)OCCO2,selectivity ratio,[3],≤ 620
same,selectivity ratio,[4],≤ 24
same,CC50 at 48 h,[1],855 µM
same,CC50 at 96 h,[5],1.2 µM
same,CC50,[6],1.1 µM
same,"remaining at 4 h, 200 µM",[7],100%
same,CC50 at 96 h,[9],1.4 µM
same,"remaining at 4 h, 200 µM",[11],100%
same,CC50 at 96 h,[12],5.6 µM
same,"remaining at 4 h, 200 µM",[14],100%
same,"remaining at 4 h, 200 µM",[15],71%
same,"remaining at 4 h, 200 µM",[16],100%
same,CC50 at 96 h,[17],3.3 µM
same,IC50,[2],127 nM
O=C(Nc1ccn([C@@H]2O[C@H](CO)[C@@H](O)C2(F)F)c(=O)n1)c1cccc2c1CCCC2,CC50 at 48 h,[1],92 µM
same,IC50,[2],161 nM
COc1c(Cl)cc(C(=O)Nc2ccn([C@@H]3O[C@H](CO)[C@@H](O)C3(F)F)c(=O)n2)cc1Cl,CC50 at 48 h,[1],> 100 µM
same,IC50,[2],19.3 nM
O=C(Nc1ccn([C@@H]2O[C@H](CO)[C@@H](O)C2(F)F)c(=O)n1)c1ccc(Cl)cc1Cl,CC50 at 48 h,[1],> 100 µM
same,IC50,[2],77.5 nM
